Test [1] has as its target T1, Polyunsaturated fatty acid 5-lipoxygenase (Homo sapiens, UniProt P09917).
T1 sequence (P09917 whole entry): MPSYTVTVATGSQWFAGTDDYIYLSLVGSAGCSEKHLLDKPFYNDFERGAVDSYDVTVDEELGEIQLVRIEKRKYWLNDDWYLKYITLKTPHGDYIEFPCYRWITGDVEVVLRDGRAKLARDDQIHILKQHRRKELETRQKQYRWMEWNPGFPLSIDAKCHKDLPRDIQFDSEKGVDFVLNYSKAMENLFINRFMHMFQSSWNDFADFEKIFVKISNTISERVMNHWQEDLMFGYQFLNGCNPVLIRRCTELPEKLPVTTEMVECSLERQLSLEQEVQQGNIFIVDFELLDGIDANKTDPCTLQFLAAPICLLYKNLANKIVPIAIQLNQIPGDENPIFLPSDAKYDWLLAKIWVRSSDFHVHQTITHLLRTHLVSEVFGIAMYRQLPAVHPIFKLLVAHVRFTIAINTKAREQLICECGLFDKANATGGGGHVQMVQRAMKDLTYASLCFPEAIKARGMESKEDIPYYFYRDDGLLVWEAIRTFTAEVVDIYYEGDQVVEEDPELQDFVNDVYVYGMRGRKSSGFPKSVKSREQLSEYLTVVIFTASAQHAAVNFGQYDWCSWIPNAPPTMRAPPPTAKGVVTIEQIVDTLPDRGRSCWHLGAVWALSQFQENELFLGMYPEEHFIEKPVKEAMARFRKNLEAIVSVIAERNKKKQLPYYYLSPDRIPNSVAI
As to the kind of experiment: Inhibition of 5-LO in human neutrophils using arachidonic acid as substrate assessed as reduction in 5-LO product formation preincubated for 15 mins followed by substrate addition measured after 10 mins in presence of Ca2+ ionophore A23187 by HPLC analysis. Put shortly: (§1)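 Human neutrophils (5 × 10^6 in 1 ml PBS with 1 mg/ml glucose) pre-incubated 15 min at 37 °C with compound or 0.1% DMSO, then activated with 1 mM CaCl2 and 2.5 µM A23187, with or without 20 µM AA; 5-LO products measured after 10 min. Residual activity at 10 µM; IC50 by nonlinear regression from 4-5 concentrations; mean ± SEM, n=3-4.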

Test [2] concerns the target T2, Prostaglandin E synthase (Homo sapiens) (UniProt O14684).
T2 sequence (whole entry): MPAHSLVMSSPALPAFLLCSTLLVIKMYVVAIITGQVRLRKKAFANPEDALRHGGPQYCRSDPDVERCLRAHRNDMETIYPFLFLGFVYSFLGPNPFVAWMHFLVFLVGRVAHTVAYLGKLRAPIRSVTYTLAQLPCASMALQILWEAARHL
As to the kind of experiment: Inhibition of mPGES-1 isolated from microsomes of interleukin-1 beta-stimulated human A549 cells assessed as residual activity at 10 uM using PGH2 as substrate preincubated for 15 mins followed by substrate addition measured after 1 min by RP-HPLC analysis.

The target in test [3] is T3, Polyunsaturated fatty acid 5-lipoxygenase (Homo sapiens) (UniProt P09917).
T3 sequence (whole entry): T1 sequence (P09917 whole entry)
Nature of the test: Inhibition of recombinant human 5-LO expressed in Escherichia coli BL21 (DE3) using arachidonic acid as substrate assessed as residual activity preincubated for 10 mins followed by CaCl2 and substrate addition measured after 10 mins by RP-HPLC analysis. In short, it runs like this: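 Human recombinant 5-LO from E. coli BL21(DE3), ATP-agarose semi-purified (0.5 µg/ml), pre-incubated with compound or 0.1% DMSO at 4 °C. It was pre-warmed 30 s at 37 °C, then started with 2 mM CaCl2 plus 20 µM AA. Stopped after 10 min with ice-cold methanol; products by RP-HPLC. Residual activity at 10 µM; IC50 from 4-5 concentrations; n=3-4.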

A further test deals with T4, Prostaglandin E synthase (Homo sapiens, UniProt O14684).
T4 sequence (O14684 whole entry): T2 sequence (whole entry)
Nature of the test: Inhibition of mPGES-1 isolated from microsomes of interleukin-1 beta-stimulated human A549 cells using PGH2 as substrate preincubated for 15 mins followed by substrate addition measured after 1 min by RP-HPLC analysis. Put shortly: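 Microsomes from A549 cells treated with IL-1β (1 ng/ml, 72 h), diluted in 0.1 M potassium phosphate pH 7.4 with 2.5 mM glutathione. Pre-incubated 15 min with compound or DMSO, then 20 µM PGH2 (final) for 1 min at 4 °C. IC50 from 4-5 concentrations.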

In test [4] the target is T3, Polyunsaturated fatty acid 5-lipoxygenase (Homo sapiens). As to the kind of experiment: Inhibition of 5-LO in human neutrophils using arachidonic acid as substrate assessed as residual activity preincubated for 15 mins followed by substrate addition measured after 10 mins in presence of Ca2+ ionophore A23187 by HPLC analysis. In short, it runs like this: as §1

For orientation: IC50 means the concentration needed to halve the response being measured.

In the case of `O=C(O)c1ccc(N(Cc2ccoc2)S(=O)(=O)c2ccc(-c3ccccc3)cc2)cc1`, in test [1], the IC50 came out at 8.4 µM. The Activity in test [2] turned out to be 56.8%; in test [3] it was 110%.

Regarding `O=C(O)c1ccc(N(Cc2cccs2)S(=O)(=O)c2ccc(-c3ccccc3)cc2)cc1`, the IC50 came to 4.4 µM in test [1] and 4.7 µM against Prostaglandin E synthase. Moreover, the Activity in test [3] amounted to 66.4%.

As to `Cc1ccc(S(=O)(=O)N(Cc2c(F)cccc2Cl)c2ccc(C(=O)O)cc2)cc1`, the results for the Activity in test [4], in test [2] and in test [3] were 75.4%, 85.7% and 86.7%, respectively.

`O=C(O)c1ccc(N(Cc2cccs2)S(=O)(=O)c2ccc(F)cc2)cc1`: the figures for the Activity in test [4], in test [2] and in test [3] were 94.6%, 96.5% and 86.7%, respectively.

`Cc1ccc(S(=O)(=O)N(Cc2ccsc2)c2ccc(C(=O)O)cc2)cc1`: the Activity came to 98.2% in test [4], 90.7% in test [2] and 106% in test [3].

With `O=C(O)c1ccc(N(Cc2ccc3c(c2)OCO3)S(=O)(=O)c2ccc(-c3ccccc3)cc2)cc1`, the results for the concentration for half-maximal inhibition (IC50) (in test [1]; on Prostaglandin E synthase) were 3.2 µM and 1.9 µM, respectively. The Activity in test [3] came out at 88.4%.

For the compound `Cc1ccc(S(=O)(=O)N(CC2CCCCC2)c2ccc(C(=O)O)cc2)cc1`, the Activity in test [4] came out at 76.9%; in test [2], 91.6%; in test [3] it was 91.4%.

With `Cc1ccc(S(=O)(=O)N(Cc2ccc3ccccc3c2)c2ccc(C(=O)O)cc2)cc1`, in test [1], the IC50 was 4.8 µM. Moreover, the Activity in test [2] amounted to 52.8%; in test [3] it was 96.7%.

For `O=C(O)c1ccc(N(Cc2ccc3ccccc3c2)C(=O)c2ccc(-c3ccccc3)cc2)cc1`, the IC50 in test [1] was determined as 1.7 µM; at Prostaglandin E synthase, 2.9 µM. Also, the Activity in test [3] was 78%.

As to `Cc1ccc(S(=O)(=O)N(Cc2ccccc2Cl)c2ccc(C(=O)O)cc2)cc1`, the Activity in test [4] was found to be 95.2%; in test [2] it was 71.7%; in test [3] it was 115%.

`Cc1ccc(S(=O)(=O)N(Cc2cccs2)c2ccc(C(=O)O)cc2)cc1`: the Activity turned out to be 104% in test [4], 92.5% in test [2] and 92.7% in test [3].

Regarding `Cc1ccc(S(=O)(=O)N(Cc2ccc(Cl)c(Cl)c2)c2ccc(C(=O)O)cc2)cc1`, the IC50 came out at 2.4 µM in test [1] and 6.3 µM against Prostaglandin E synthase. In test [3], the Activity was 97.6%.

Regarding `Cc1ccc(S(=O)(=O)N(Cc2ccc(Cl)cc2)c2ccc(C(=O)O)cc2)cc1`, the Activity worked out at 83.2% in test [4], 71.2% in test [2] and 100% in test [3].

As to `CC(C)(C)c1ccc(CN(c2ccc(C(=O)O)cc2)S(=O)(=O)c2ccc(C(C)(C)C)cc2)cc1`, the values for the IC50 (in test [1]; against Prostaglandin E synthase) were 0.7 µM and 3.2 µM, respectively. Further, the Activity in test [3] was 50.2%.

As to `O=C(O)c1ccc(N(CC2CCCCC2)S(=O)(=O)c2ccc(Oc3ccccc3)cc2)cc1`, the IC50 in test [1] amounted to 5.4 µM; against Prostaglandin E synthase, 2.6 µM. In test [3], the Activity amounted to 72%.

As to `Cc1ccc(CN(c2ccc(C(=O)O)cc2)S(=O)(=O)c2ccc(C)cc2)cc1`, the Activity in test [4] was 96.7%; in test [2], 82.8%; in test [3], 93.4%.

Turning to `Cc1ccc(S(=O)(=O)N(Cc2cccc(Cl)c2)c2ccc(C(=O)O)cc2)cc1`, the Activity in test [4] worked out at 84.7%; in test [2], 74.1%; in test [3] it was 107%.

In the case of `Cc1ccc(S(=O)(=O)N(Cc2ccccc2)c2ccc(C(=O)O)cc2)cc1`, the Activity was found to be 75.7% in test [4], 91.3% in test [2] and 81.1% in test [3].

For the compound `CCCCCCN(c1ccc(C(=O)O)cc1)S(=O)(=O)c1ccc(C)cc1`, the Activity was found to be 65.2% in test [4], 79.9% in test [2] and 86.1% in test [3].

For `O=C(O)c1ccc(N(Cc2cccs2)S(=O)(=O)c2ccc(C(=O)O)cc2)cc1`, the results for the Activity in test [4], in test [2] and in test [3] were 112%, 94.6% and 93%, respectively.

For `COc1cccc(CN(c2ccc(C(=O)O)cc2)S(=O)(=O)c2ccc(-c3ccccc3)cc2)c1`, the half-inhibitory concentration (IC50) worked out at 1.3 µM in test [1] and 6.2 µM against Prostaglandin E synthase. Moreover, the Activity in test [3] came to 78.6%.

`O=C(O)c1ccc(N(CC2CCCCC2)S(=O)(=O)c2ccc(F)cc2)cc1`: the Activity is 98.7% in test [4], 88.9% in test [2] and 109% in test [3].

Take `O=C(O)c1ccc(N(CC2CCCCC2)S(=O)(=O)c2ccc(-c3ccccc3)cc2)cc1`: the IC50 in test [1] came out at 3.4 µM; against Prostaglandin E synthase, 3.2 µM. The Activity in test [3] came to 57.5%.

For `Cc1ccc(S(=O)(=O)N(Cc2ccccc2)c2ccc(C(=O)NS(=O)(=O)c3ccccc3)cc2)cc1`, the Activity is 80% in test [4] and 88.9% in test [3]. Also, on Prostaglandin E synthase, it took 2.7 µM to reach half-maximal inhibition (IC50).

With `O=C(O)c1ccc(N(Cc2cccs2)S(=O)(=O)c2ccc(-c3ccc4ccccc4c3)cc2)cc1`, the values for the Activity in test [4], in test [2] and in test [3] were 69.7%, 76.7% and 71.9%, respectively.

`COc1ccc(CN(c2ccc(C(=O)O)cc2)S(=O)(=O)c2ccc(C)cc2)cc1OC`: the Activity in test [4] stood at 110%; in test [2], 95.7%; in test [3], 93.2%.

As to `CCCCCCN(c1ccc(C(=O)O)cc1)S(=O)(=O)c1ccc(-c2ccccc2)cc1`, the figures for the IC50 (in test [1]; on Prostaglandin E synthase) were 1.5 µM and 1.9 µM, respectively. Further, the Activity in test [3] turned out to be 105%.

Turning to `O=C(O)c1ccc(N(Cc2cnc3ccccc3c2)S(=O)(=O)c2ccc(-c3ccccc3)cc2)cc1`, the figures for the IC50 (in test [1]; at Prostaglandin E synthase) were 2.1 µM and 4.7 µM, respectively. In test [3], the Activity came out at 75%.

With `CCCCN(c1ccc(C(=O)O)cc1)S(=O)(=O)c1ccc(-c2ccccc2)cc1`, the IC50 in test [1] was 4 µM. In addition, the Activity was 52.6% in test [2] and 115% in test [3].

For `CCCCN(c1ccc(C(=O)O)cc1)S(=O)(=O)c1ccc(C)cc1`, the Activity is 112% in test [4], 79.9% in test [2] and 99.1% in test [3].

On to `Cc1ccc(S(=O)(=O)N(Cc2cccs2)c2ccc(CC(=O)O)cc2)cc1`, for which the Activity in test [4] is 102%; in test [2], 96.4%; in test [3], 97%.

For the compound `Cc1ccc(S(=O)(=O)N(Cc2ccc(Oc3ccccc3)cc2)c2ccc(C(=O)O)cc2)cc1`, the IC50 stood at 3.5 µM in test [1] and 5.3 µM against Prostaglandin E synthase. Besides, in test [3], the Activity is 61.4%.

As for `O=C(O)c1ccc(N(Cc2ccccc2)S(=O)(=O)c2ccc(-c3ccccc3)cc2)cc1`, the IC50 was found to be 3.3 µM in test [1] and 4 µM at Prostaglandin E synthase. In test [3], the Activity came to 96.2%.

Regarding `O=C(O)c1ccc(N(Cc2ccc3c(c2)OCCO3)S(=O)(=O)c2ccc(-c3ccccc3)cc2)cc1`, the 50% inhibitory concentration (IC50) in test [1] amounted to 1.1 µM; on Prostaglandin E synthase, 1.6 µM. In addition, the Activity in test [3] came to 117%.

For `O=C(O)c1ccc(N(Cc2cccs2)S(=O)(=O)c2ccc(Cl)cc2)cc1`, the Activity in test [4] came out at 97.2%; in test [2], 96.7%; in test [3], 86.1%.

Consider `Cc1ccc(CN(c2ccc(C(=O)O)cc2)S(=O)(=O)c2ccc(-c3ccccc3)cc2)cc1`, for which the 50% inhibitory concentration (IC50) in test [1] turned out to be 1 µM; on Prostaglandin E synthase it was 5.2 µM. Moreover, in test [3], the Activity was determined as 65.6%.

The values above are taken from ChEMBL document CHEMBL4270576, “Discovery of a benzenesulfonamide-based dual inhibitor of microsomal prostaglandin E2 synthase-1 and 5-lipoxygenase that favorably modulates lipid mediator biosynthesis in inflammation” (Eur J Med Chem, 2018).
